Our source for the Activity, LD50 and Time values is ChEMBL document CHEMBL1177859, “Synthesis and antipsychotic and anticonvulsant activity of some new substituted oxa/thiadiazolylazetidinonyl/thiazolidinonylcarbazoles” (Eur J Med Chem, 2010).

The subject of data set [1] is Rattus norvegicus. The experiment in a line: Anticonvulsant activity in rat assessed as protection against maximal electric shock-induced seizures at 40 mg/kg, ip. It counts as functional. Particulars: route intraperitoneal. The procedure, abridged: (§1)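 Rats dosed i.p.: test agents at 40 mg/kg, with a propylene glycol group at 0.5 mL. Maximal electroshock (MES) seizure test, scored as % seizure protection.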

Data set [2] can be described thus: Toxicity in ip dosed rat. It counts as organism-based. The conditions noted are these: in vivo.
Data set [3] relates to Rattus norvegicus. The data set is described as follows: Toxicity in rat assessed as time spent on rotarod at 40 mg/kg, ip by rotarod test. It counts as organism-based. On the set-up: dose 40 mg/kg, route intraperitoneal. The conditions noted are these: in vivo. Summed up:
(§2)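 Rats dosed i.p.: test agents at 40 mg/kg, with a propylene glycol group at 0.5 mL. Rotarod performance test, recorded as mean time in seconds on the rod.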

Data set [4] concerns Rattus norvegicus. The experiment in a line: Anticonvulsant activity in rat assessed as protection against maximal electric shock-induced seizures at 0.5 mL, ip. It counts as functional. Summed up: as §1
Data set [5] has as its system Rattus norvegicus. The experiment in a line: Toxicity in rat assessed as time spent on rotarod at 0.5 mL, ip by rotarod test. The class given is organism-based. The conditions noted are these: in vivo. The procedure, abridged:
as §2

Usually LD50 stands for the dose expected to kill half of the subjects tested. A higher LD50 goes with lower toxicity. With `O=C1C(Cl)C(c2ccc(O)cc2O)N1c1nnc(Cn2c3ccccc3c3ccccc32)o1` (stereo not drawn), the Activity in data set [1] was determined as 50%. This molecule came in with a 50% lethal dose (LD50) in data set [2] of more than 1000 mg/kg. Further, the Time in data set [3] is reported as 106.4 s.

Consider `CN(C)c1ccc(C2C(Cl)C(=O)N2c2nnc(Cn3c4ccccc4c4ccccc43)s2)cc1` (stereo not drawn), for which the Activity in data set [1] came to 50%. In addition, the LD50 in data set [2] is more than 1000 mg/kg. In data set [3], the Time is recorded as 106 s.

As for `Brc1ccccc1/C=N/c1nnc(Cn2c3ccccc3c3ccccc32)o1`, the Activity in data set [1] worked out at 30%. In data set [2], this molecule returned an LD50 of more than 1000 mg/kg. The Time in data set [3] amounted to 110.8 s.

Regarding `Oc1ccc(/C=N/c2nnc(Cn3c4ccccc4c4ccccc43)s2)cc1`, the Activity in data set [1] worked out at 40%. This molecule had an LD50 in data set [2] of more than 1000 mg/kg. The Time in data set [3] came to 108.8 s.

Take `Oc1ccc(/C=N/c2nnc(Cn3c4ccccc4c4ccccc43)s2)c(O)c1`: in data set [1], the Activity turned out to be 50%. Moreover, the LD50 in data set [2] is more than 1000 mg/kg. In data set [3], the Time is reported as 108.6 s.

Take `O=C1C(Cl)C(c2ccccc2Br)N1c1nnc(Cn2c3ccccc3c3ccccc32)s1` (stereo not drawn): the Activity in data set [1] is 80%. For the same molecule, in data set [2], the LD50 was more than 1000 mg/kg. Besides, in data set [3], the Time was found to be 98 s.

As to `O=C1CSC(c2ccc(O)cc2O)N1c1nnc(Cn2c3ccccc3c3ccccc32)s1` (stereo not drawn), the Activity in data set [1] is recorded as 70%. For the same molecule, in data set [2], the LD50 was more than 1000 mg/kg. Further, the Time in data set [3] is listed as 102.2 s.

On to `O=C1CSC(c2ccc(O)cc2)N1c1nnc(Cn2c3ccccc3c3ccccc32)o1` (stereo not drawn), for which, in data set [1], the Activity is 60%. This molecule also returned an LD50 in data set [2] of more than 1000 mg/kg. For the same molecule, the Time in data set [3] was 104.6 s.

Consider `O=C1CSC(c2ccc(O)cc2O)N1c1nnc(Cn2c3ccccc3c3ccccc32)o1` (stereo not drawn), for which the Activity in data set [1] is reported as 60%. The molecule further came in with an LD50 in data set [2] of more than 1000 mg/kg. Also, the Time in data set [3] was found to be 104.4 s.

Consider `COc1cc(C2SCC(=O)N2c2nnc(Cn3c4ccccc4c4ccccc43)s2)ccc1O` (stereo not drawn), for which the Activity in data set [1] is 70%. In addition, in data set [2], the LD50 was more than 1000 mg/kg. In addition, the Time in data set [3] amounted to 98.8 s.

`CN(C)c1ccc(C2SCC(=O)N2c2nnc(Cn3c4ccccc4c4ccccc43)s2)cc1` (stereo not drawn): the Activity in data set [1] stood at 60%. In data set [2], this molecule displayed an LD50 of more than 1000 mg/kg. For the same molecule, in data set [3], the Time is given as 104 s.

Consider `O=C1CSC(c2ccccc2Br)N1c1nnc(Cn2c3ccccc3c3ccccc32)s1` (stereo not drawn), for which, in data set [1], the Activity turned out to be 90%. The molecule also gave an LD50 in data set [2] of more than 1600 mg/kg. Besides, the Time in data set [3] was determined as 96 s.

Regarding `Oc1ccc(/C=N/c2nnc(Cn3c4ccccc4c4ccccc43)o2)cc1`, the Activity in data set [1] is on record as 20%. The same molecule yielded an LD50 in data set [2] of more than 1000 mg/kg. Also, the Time in data set [3] stood at 116.4 s.

Turning to `O=C1C(Cl)C(c2ccc(O)cc2)N1c1nnc(Cn2c3ccccc3c3ccccc32)s1` (stereo not drawn), the Activity in data set [1] is on record as 60%. In addition, the LD50 in data set [2] is more than 1000 mg/kg. The Time in data set [3] is on record as 102 s.

On to `O=C1C(Cl)C(c2ccc(O)cc2O)N1c1nnc(Cn2c3ccccc3c3ccccc32)s1` (stereo not drawn), for which, in data set [1], the Activity was 50%. In addition, the LD50 in data set [2] is more than 1000 mg/kg. The Time in data set [3] is 102.2 s.

As for `COc1cc(/C=N/c2nnc(Cn3c4ccccc4c4ccccc43)s2)ccc1O`, the Activity in data set [1] is 50%. The molecule further registered an LD50 in data set [2] of more than 1000 mg/kg. Also, the Time in data set [3] worked out at 106.8 s.

For the molecule `CN(C)c1ccc(/C=N/c2nnc(Cn3c4ccccc4c4ccccc43)s2)cc1`, the Activity in data set [1] is listed as 40%. In data set [2], this molecule displayed an LD50 of more than 1000 mg/kg. Besides, the Time in data set [3] turned out to be 110.2 s.

Turning to `COc1cc(C2C(Cl)C(=O)N2c2nnc(Cn3c4ccccc4c4ccccc43)o2)ccc1O` (stereo not drawn), the Activity in data set [1] was determined as 50%. Besides, the LD50 in data set [2] was more than 1000 mg/kg. In data set [3], the Time came to 102.4 s.

`COc1cc(C2SCC(=O)N2c2nnc(Cn3c4ccccc4c4ccccc43)o2)ccc1O` (stereo not drawn): in data set [1], the Activity was 70%. This molecule also came in with an LD50 in data set [2] of more than 1000 mg/kg. Also, the Time in data set [3] was found to be 102.8 s.

Consider `Oc1ccc(/C=N/c2nnc(Cn3c4ccccc4c4ccccc43)o2)c(O)c1`, for which the Activity in data set [1] is 30%. In data set [2], this molecule displayed an LD50 of more than 1000 mg/kg. Moreover, in data set [3], the Time was determined as 114.8 s.

For `COc1cc(/C=N/c2nnc(Cn3c4ccccc4c4ccccc43)o2)ccc1O`, in data set [1], the Activity is 30%. Also, in data set [2], the LD50 is more than 1000 mg/kg. In addition, the Time in data set [3] stood at 112.2 s.

Consider `CN(C)c1ccc(/C=N/c2nnc(Cn3c4ccccc4c4ccccc43)o2)cc1`, for which the Activity in data set [1] was 20%. In data set [2], this molecule returned an LD50 of more than 1000 mg/kg. Besides, the Time in data set [3] came to 114 s.

Regarding `CN(C)c1ccc(C2C(Cl)C(=O)N2c2nnc(Cn3c4ccccc4c4ccccc43)o2)cc1` (stereo not drawn), the Activity in data set [1] is on record as 40%. Also, the LD50 in data set [2] was more than 1000 mg/kg. Besides, the Time in data set [3] worked out at 100.2 s.

Regarding `O=C1C(Cl)C(c2ccccc2Br)N1c1nnc(Cn2c3ccccc3c3ccccc32)o1` (stereo not drawn), the Activity in data set [1] was found to be 60%. Further, the median lethal dose (LD50) in data set [2] was more than 1000 mg/kg. The Time in data set [3] was 98.8 s.

`CN(C)c1ccc(C2SCC(=O)N2c2nnc(Cn3c4ccccc4c4ccccc43)o2)cc1` (stereo not drawn): the Activity in data set [1] is recorded as 60%. In data set [2], this molecule returned an LD50 of more than 1000 mg/kg. In addition, in data set [3], the Time was determined as 104.2 s.

Consider `O=C1CSC(c2ccccc2Br)N1c1nnc(Cn2c3ccccc3c3ccccc32)o1` (stereo not drawn), for which the Activity in data set [1] amounted to 70%. In data set [2], the LD50 was more than 1000 mg/kg. Moreover, the Time in data set [3] came to 96.6 s.

Consider `O=C1CSC(c2ccc(O)cc2)N1c1nnc(Cn2c3ccccc3c3ccccc32)s1` (stereo not drawn), for which, in data set [1], the Activity is reported as 60%. In addition, the LD50 in data set [2] was more than 1000 mg/kg. Moreover, the Time in data set [3] is recorded as 100.6 s.

With `Brc1ccccc1/C=N/c1nnc(Cn2c3ccccc3c3ccccc32)s1`, the Activity in data set [1] is 60%. The molecule further showed an LD50 in data set [2] of more than 1000 mg/kg. In addition, the Time in data set [3] was found to be 106.8 s.

On to `O=C1C(Cl)C(c2ccc(O)cc2)N1c1nnc(Cn2c3ccccc3c3ccccc32)o1` (stereo not drawn), for which the Activity in data set [1] was determined as 40%. The LD50 in data set [2] is more than 1000 mg/kg. The Time in data set [3] is recorded as 104.6 s.

Turning to `COc1cc(C2C(Cl)C(=O)N2c2nnc(Cn3c4ccccc4c4ccccc43)s2)ccc1O` (stereo not drawn), the Activity in data set [1] was 70%. In data set [2], the LD50 was more than 1000 mg/kg. The Time in data set [3] is listed as 102.4 s.

Consider `O=C(CCCN1CCC(O)(c2ccc(Cl)cc2)CC1)c1ccc(F)cc1` [HALOPERIDOL], for which the Activity in data set [4] was 0%.

On to `CC(O)CO` (stereo not drawn) [PROPYLENE GLYCOL], for which the Activity in data set [4] turned out to be 0%. Moreover, in data set [5], the Time is on record as 120 s.
